Sampled rows, rich in hits. Any-hit rate of the full collection: about 0.99%.
ABCB1 block – ABCB1 efflux pump inhibitors, primary screen, cell-based, multiplex, flow cytometry, ABCG2 counter-screen; AID 1326, 2008; ATP-dependent translocase ABCB1 (Homo sapiens), P08183; CCRF-Adr cells, JC-1 efflux; actives 0.067% (n = 190,000); inhibition, % at 6.6 µM; in the data active = inhibition above about 40%;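 also: higher value means more JC-1 retained so stronger ABCB1 efflux block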
GRK2 inh – compounds blocking aptamer binding on GRK2 – biochemical, human GRK2, bead flow cytometry, HTS, primary screen. Beta-adrenergic receptor kinase 1 (Homo sapiens), P25098. FAM-aptamer displacement from GRK2. inhibition of aptamer binding, % at 10 µM. actives 0.59% (n = 330,000). AID 488847, 2010;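 active = inhibition of aptamer binding above 40%, roughly 3 SD of noise, on plates passing a quality check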;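 also: median bead fluorescence of bound FAM aptamer so fluorescent compounds give negative values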
Target sequence (P25098 whole entry, looked up): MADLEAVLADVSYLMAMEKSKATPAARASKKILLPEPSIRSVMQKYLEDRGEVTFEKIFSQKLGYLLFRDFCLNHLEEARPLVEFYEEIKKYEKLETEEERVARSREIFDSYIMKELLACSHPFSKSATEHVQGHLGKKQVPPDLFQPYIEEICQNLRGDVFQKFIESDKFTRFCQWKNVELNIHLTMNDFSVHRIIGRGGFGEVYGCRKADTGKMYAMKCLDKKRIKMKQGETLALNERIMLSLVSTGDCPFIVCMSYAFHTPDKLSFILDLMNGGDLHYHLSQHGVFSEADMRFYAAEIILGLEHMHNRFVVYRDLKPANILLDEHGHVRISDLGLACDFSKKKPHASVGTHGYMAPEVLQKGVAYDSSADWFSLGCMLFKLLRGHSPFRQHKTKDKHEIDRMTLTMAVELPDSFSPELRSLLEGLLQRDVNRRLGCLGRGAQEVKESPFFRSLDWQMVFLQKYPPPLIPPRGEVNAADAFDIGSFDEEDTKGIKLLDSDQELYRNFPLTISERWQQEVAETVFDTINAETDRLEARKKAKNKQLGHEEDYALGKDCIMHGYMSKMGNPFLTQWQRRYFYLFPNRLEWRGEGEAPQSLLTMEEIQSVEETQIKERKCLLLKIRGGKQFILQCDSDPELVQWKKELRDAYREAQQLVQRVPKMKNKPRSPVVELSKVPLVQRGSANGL
DDE Tn6 FP inh – inhibitors of Tn6 peptide binding to fibrin DD(E), primary screen, biochemical, fluorescence polarization, human fibrin, Tn6 probe | inhibition, % at 8.3 µM | actives 0.21% (n = 370,000) | Fibrinogen beta chain (Homo sapiens), P02675 | Fibrin DD(E) TRITC-Tn6 fluorescence polarization displacement | AID 720509, 2013;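 active = inhibition above a per-campaign cutoff: mean of compounds within control limits plus 3 SD, cut at about 15% in these data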
DDE Tn7 FP inh – inhibitors of Tn7 peptide binding to fibrin DD(E), primary screen, biochemical, fluorescence polarization, human fibrin, Tn7 probe. inhibition, % at 8.3 µM. actives 0.13% (n = 370,000). FP displacement of FITC-Tn7 peptide from fibrin DD(E); 0% = median of compound wells per plate. Fibrinogen beta chain (Homo sapiens), P02675. AID 720508, 2013;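 active = inhibition above the mean of compounds falling within the control limits plus 3 SD of them, cut at about 14% in these data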
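Assay system: Human fibrin DD(E) protein | Medium: Tris buffer with calcium and detergent, pH 7.8 | Reagent: 0.1 µM fluorescent Tn7 | Compound dosing: Single point at 8.3 µM | Times: 10 min preincubation, 3 h with tracer, room temperature | Detection: Fluorescence polarization of the labelled Tn7 tracer | Controls: Aha-Tn7 high control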
ABCG2 inh – ABCG2 efflux pump inhibitors, primary screen, multiplex with ABCB1, IgMXP3 cells, flow cytometry; inhibition, % at 6.6 µM; Broad substrate specificity ATP-binding cassette transporter ABCG2 (Homo sapiens), Q9UNQ0; actives 0.1% (n = 190,000); JC-1 efflux; AID 1325, 2008;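 active = inhibition above 80%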
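Test system: IgMXP3 cells (ABCG2) mixed with DDAO far-red-labelled CCRF-Adr cells (ABCB1). Reagent: JC-1 transporter substrate. Compound dosing: single test compound dose, 6.6 µM final. Times: 10 min compound exposure, 25 °C. Detection: flow cytometry of retained JC-1 fluorescence. Read-out basis: efflux inhibition in percent versus controls. Controls: nicardipine and DMSO wells.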
Insulin prom up – insulin promoter activators in MIN6 cells, imaging, high-content screening, mouse beta cells | z-score at 5 µM | actives 0.3% (n = 190,000) | MIN6 insulin promoter-GFP reporter; hits give high values;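 active = z-score above 3 at 5 µM with at least 500 cells counted in the well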
GRK2 CP1 – GRK2 aptamer-displacing inhibitors, retest, confirmation, biochemical, cherry pick 1, bead flow cytometry; shares compounds with GRK2 inh; bead-bound GRK2, FAM-aptamer displacement; aptamer displacement, % at 10 µM; actives 4% (n = 2,000); AID 504451, 2011;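 active = aptamer displacement above 40%, near three times the noise of non-fluorescent compounds, on plates passing quality checks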;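 also: negative values mostly reflect intrinsic compound fluorescence rather than true enhancement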
Aptamer quench – quenches fluorescent RNA aptamer, GRK2 hit artifact; shares compounds with GRK2 inh; fluorescence change (kMESF span), kMESF (no concentration beside the values); 110 tested, under 10 active; Fluorescent RNA aptamer beads, quenching, flow cytometry; hits give high values;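 active = compounds whose bead fluorescence drops by more than 37 kMESF across the dose range, marking them as dye quenchers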
FAM quench CP1 – aptamer fluorescence quenching in GRK2 counter-screen; shares compounds with GRK2 inh; Carboxyfluorescein RNA aptamer on beads, flow cytometry quenching; hits give low values; fluorescence response (% of DMSO), % at 10 µM; 2,000 tested, under 10 active; AID 504580;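 active = compounds that quench the bead-bound fluorescent RNA probe, cutting fluorescence to under half of the solvent control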;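 also: counterscreen run without GRK2 so only probe quenching by compound is measured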
GRK2 confirm 2 – GRK2 aptamer-displacing inhibitors, hit retest, confirmation, biochemical, cherry pick 2, bead flow cytometry; bead-bound GRK2, FAM-aptamer displacement; 360 tested, under 10 active; AID 504782, 2011; inhibition of aptamer binding, % at 10 µM; shares compounds with GRK2 inh;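 active = inhibition of aptamer binding above 40%, about triple the noise seen with nonglowing compounds, on plates passing quality control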;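 also: negative values mostly come from compounds that fluoresce themselves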
FAM quench SP – quenches fluorescent RNA aptamer, GRK2 hit artifact | shares compounds with GRK2 inh | carboxyfluorescein RNA aptamer beads, flow cytometry quenching; hits give low values | 360 tested, under 10 active | fluorescence response vs DMSO, % at 10 µM;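 active = response vs DMSO under 50%, meaning signal dropped by over half, treated as fluorescence quencher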;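 also: labelled aptamer on streptavidin beads without GRK2 as a quench counter-screen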
Numbers stand for hits; n = inactive; x = no result given.

SMILES	ABCB1 block	GRK2 inh	DDE Tn6 FP inh	DDE Tn7 FP inh	ABCG2 inh	Insulin prom up	GRK2 CP1	FAM quench CP1	others
Cc1cc(C)n2nc(SCC(=O)c3c(N)n(CC(C)C)c(=O)n(C)c3=O)nc2n1	n	72.0	n	n	n	x	n	n
COc1ccc(CCNCC(C)c2ccccc2)cc1 (centres undefined)	x	n	n	n	x	x	n	n
Cc1ccc(OCC(=O)c2cc(C)c(C)cc2C)c([N+](=O)[O-])n1	n	n	n	n	n	n	x	x
O=C(NCCC(=O)N1CCN(c2ccccn2)CC1)c1ccc(Br)cc1	x	n	n	n	x	x	x	x
CCCCN1CC(=O)N2[C@H](C[C@@]3(n4ccc5ccccc54)c4ccccc4N(S(=O)(=O)c4ccccc4)[C@@H]23)C1=O	x	x	n	n	x	x	x	x
COCCNC(=O)c1ccc(CS(=O)(=O)c2ccccc2OC)o1	x	50	n	n	x	x	n	n
CCOc1ccc(Oc2ccc(NC(=O)[C@@H](NC(N)=O)[C@@H](C)CC)cc2)cc1	x	96	n	n	x	x	n	n
Cc1ccc2nc(SCC(=O)c3c[nH]c4ccccc34)[nH]c2c1	n	58	n	n	n	n	n	n
Cc1cccc(C)c1-n1c(C)nn(-c2ncc(C(F)(F)F)cc2Cl)c1=O	n	90	n	n	n	n	n	n
O=C(COC(=O)c1n[nH]c2ccccc12)NC(=O)NC1CCCCC1	n	n	n	n	n	n	x	x
CCCCc1nnc(NC(=O)CCS(=O)(=O)c2ccc(Cl)cc2)s1	x	n	n	n	x	x	n	n
O=C(NCc1cccs1)O[C@H]1CC[C@@]23CCCN2C(=O)CCC[C@H]3C1	x	x	n	n	x	x	x	x
NC(=O)CSc1cn(CCNC(=O)c2cccs2)c2ccccc12	x	n	n	n	x	n	x	x	GRK2 confirm 2=n;FAM quench SP=n
C[C@H]1[C@@H](NCc2ccccc2)CC[C@@]23CCCN2C(=O)CCC[C@@H]13	x	x	n	n	x	x	x	x
Cc1ccc(CNC(=O)CCn2cc(-c3ccc(F)cc3)nc2-c2ccncc2)cc1	x	n	n	n	x	x	x	x
CCCCOCCCNC(=O)C[C@H]1C[C@@]2(C(=O)OC)C(=C[C@H](C3CCCC3)O[C@@H]2C)N(Cc2cccc3ccccc23)C1=O	x	x	n	n	x	x	x	x
COc1cc2c(cc1OC)C(C)N(C(=O)c1cccs1)CC2 (centres undefined)	n	81	n	n	n	n	n	n
COc1ccc2c(c1)CNC2CS(=O)(=O)NCC(C)C (centres undefined)	x	x	n	n	x	x	x	x
CC(=O)Nc1ccc(N(C)C)cc1[N+](=O)[O-]	n	41	n	n	n	n	79	n	Aptamer quench=n
O=C1CCCC2=C1C(c1ccncc1)c1c(nc(SCc3ccccc3)[nH]c1=O)N2 (centres undefined)	n	n	n	n	n	n	x	x
COc1ccccc1N1CCN(S(=O)(=O)c2ccc3c(c2)NC(=O)C(C)S3)CC1 (centres undefined)	x	n	n	n	x	x	x	x

Screens: PubChem, several laboratories
